# In ChEMBL document CHEMBL3774381, “Discovery of Novel and Orally Bioavailable Inhibitors of PI3 Kinase Based on Indazole Substituted Morpholino-Triazines” (ACS Med Chem Lett, 2015):
# pEC50, pIC50: −log10 of the molar value.
# Tests used:
# [1] = target: Phosphatidylinositol 4,5-bisphosphate 3-kinase catalytic subunit alpha isoform (Homo sapiens, UniProt P42336); test: Inhibition of human recombinant PI3K-alpha using phosphatidylinositol biphosphate as substrate preincubated for 15 mins followed by substrate addition measured after 60 mins by HTRF assay
# A2780 = test: Antiproliferative activity against human A2780 cells assessed as reduction in cell viability after 48 hrs by MTT assay; format: functional, cell-based; settings: A2780, 48 h
# Method in brief: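 Cellular EC50 was determined in the A2780 ovarian cancer line, with a coefficient of variation below 5%.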
# [2] = Metabolic stability in human liver microsomes assessed as parent compound remaining at 10 uM after 2 hrs by HPLC analysis in presence of NADPH; format: ADME; settings: read-out: Stability
# Method in brief: (§1)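 Compound was incubated with isolated human, dog or mouse liver microsomes for 2 h. Parent concentration was followed by HPLC at 0, 0.5, 1 and 2 h, and the 2 h value is reported as remaining parent.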
# Cytochrome P450 3A4 [3] = target: T1, Cytochrome P450 3A4 (Homo sapiens, UniProt P08684); test: Inhibition of CYP3A4 (unknown origin) at 10 uM; format: ADME
# Method in brief: (§2)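 Inhibition of CYP3A4, CYP2C19 and CYP2D6 activity was screened with test compound at 10 μM.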
# Cytochrome P450 2C19 [4] = target: T2, Cytochrome P450 2C19 (Homo sapiens, UniProt P33261); test: Inhibition of CYP2C19 (unknown origin); format: ADME; method in brief: as §2
# Cytochrome P450 2D6 [5] = target: T3, Cytochrome P450 2D6 (Homo sapiens, UniProt P10635); test: Inhibition of CYP2D6 (unknown origin); format: ADME; method in brief: as §2
# Cytochrome P450 2D6 [6] = target: T3, Cytochrome P450 2D6; test: Inhibition of CYP2D6 (unknown origin) at 10 uM; format: ADME; method in brief: as §2
# [7] = Metabolic stability in mouse liver microsomes assessed as parent compound remaining at 10 uM after 2 hrs by HPLC analysis in presence of NADPH; format: ADME; settings: read-out: Stability; method in brief: as §1
# Cytochrome P450 3A4 [8] = target: T1, Cytochrome P450 3A4; test: Inhibition of CYP3A4 (unknown origin); format: ADME
# Cytochrome P450 2C19 [9] = target: T2, Cytochrome P450 2C19; test: Inhibition of CYP2C19 (unknown origin) at 10 uM; format: ADME; method in brief: as §2
# [10] = Tmax in Swiss mouse plasma at 1 mg/kg, po after 0.16 to 8 hrs by LC-MS analysis; format: ADME, organism-based
# Method in brief: (§3)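 Single oral doses of 1, 3 and 10 mpk were given to mice in a dose-ranging study, with the 3 mpk screen run in Swiss mice. Plasma tmax, Cmax, AUC and elimination t1/2 were derived from each dose group.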
# Mus musculus [11] = test: Toxicity in Swiss mouse assessed as body weight loss at 30 mg/kg, po bid for 5 days; format: organism-based; settings: in vivo, 120 h
# Method in brief: (§4)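 Swiss mice were dosed orally at 30 mpk BID for 5 consecutive days. Body weight, body temperature (hyper- or hypothermia), body coat and level of physical activity were monitored throughout.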
# [12] = Cmax in Swiss mouse plasma at 3 mg/kg, po after 0.16 to 8 hrs by LC-MS analysis; format: ADME, organism-based; set-up: dose 3 mg/kg, route oral; method in brief: as §3
# Mus musculus [13] = test: Toxicity in Swiss mouse assessed as hyperthermia at 30 mg/kg, po bid for 5 days; format: organism-based; settings: in vivo, 120 h; method in brief: as §4
# [14] = Cmax in Swiss mouse plasma at 10 mg/kg, po after 0.16 to 8 hrs by LC-MS analysis; format: ADME, organism-based; set-up: dose 10 mg/kg, route oral; method in brief: as §3
# [15] = Elimination half life in Swiss mouse plasma at 10 mg/kg, po after 0.16 to 8 hrs by LC-MS analysis; format: ADME, organism-based; settings: read-out: beta t1/2 (converted); method in brief: as §3
# [16] = AUC in Swiss mouse plasma at 10 mg/kg, po after 0.16 to 8 hrs by LC-MS analysis; format: ADME, organism-based; set-up: dose 10 mg/kg, time 0.16-8 hr, route oral; method in brief: as §3
# Mus musculus [17] = test: Toxicity in Swiss mouse assessed as changes in body coat at 30 mg/kg, po bid for 5 days; format: organism-based; settings: in vivo, 120 h; method in brief: as §4
# [18] = Tmax in Swiss mouse plasma at 10 mg/kg, po after 0.16 to 8 hrs by LC-MS analysis; format: ADME, organism-based; method in brief: as §3
# [19] = AUC in Swiss mouse plasma at 3 mg/kg, po after 0.16 to 8 hrs by LC-MS analysis; format: ADME, organism-based; set-up: time lower 0.16 hr, dose 3 mg/kg, time upper 8 hr, route oral; method in brief: as §3
# Mus musculus [20] = test: Toxicity in Swiss mouse assessed as reduced physical activity at 30 mg/kg, po bid for 5 days; format: organism-based; settings: in vivo, 120 h; method in brief: as §4
# [21] = AUC in Swiss mouse plasma at 1 mg/kg, po after 0.16 to 8 hrs by LC-MS analysis; format: ADME, organism-based; set-up: dose 1 mg/kg, time 0.16-8 hr, route oral
# [22] = Elimination half life in Swiss mouse plasma at 1 mg/kg, po after 0.16 to 8 hrs by LC-MS analysis; format: ADME, organism-based; settings: read-out: beta t1/2 (converted)
# [23] = Elimination half life in Swiss mouse plasma at 3 mg/kg, po after 0.16 to 8 hrs by LC-MS analysis; format: ADME, organism-based; settings: read-out: beta t1/2 (converted); method in brief: as §3
# [24] = Tmax in Swiss mouse plasma at 3 mg/kg, po after 0.16 to 8 hrs by LC-MS analysis; format: ADME, organism-based; method in brief: as §3
# [25] = Cmax in Swiss mouse plasma at 1 mg/kg, po after 0.16 to 8 hrs by LC-MS analysis; format: ADME, organism-based; set-up: dose 1 mg/kg, route oral; method in brief: as §3
# [26] = Metabolic stability in dog liver microsomes assessed as parent compound remaining at 10 uM after 2 hrs by HPLC analysis in presence of NADPH; format: ADME, Canis lupus familiaris; settings: read-out: Stability; method in brief: as §1
# Mus musculus [27] = test: Toxicity in Swiss mouse assessed as hypothermia at 30 mg/kg, po bid for 5 days; format: organism-based; settings: in vivo, 120 h; method in brief: as §4
# T2 sequence (P33261 whole entry): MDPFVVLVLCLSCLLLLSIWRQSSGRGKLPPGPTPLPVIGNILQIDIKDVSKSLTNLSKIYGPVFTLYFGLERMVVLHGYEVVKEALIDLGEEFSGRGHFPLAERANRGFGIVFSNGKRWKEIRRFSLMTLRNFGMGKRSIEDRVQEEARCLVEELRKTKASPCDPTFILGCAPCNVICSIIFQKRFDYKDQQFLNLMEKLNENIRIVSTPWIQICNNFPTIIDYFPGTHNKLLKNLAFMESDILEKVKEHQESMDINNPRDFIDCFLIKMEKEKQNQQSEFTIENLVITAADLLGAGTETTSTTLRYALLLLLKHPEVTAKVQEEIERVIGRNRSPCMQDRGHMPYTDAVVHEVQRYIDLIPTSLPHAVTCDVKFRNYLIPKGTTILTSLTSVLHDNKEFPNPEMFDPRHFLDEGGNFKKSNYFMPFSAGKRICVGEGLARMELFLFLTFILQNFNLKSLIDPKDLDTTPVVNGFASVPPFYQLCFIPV
# T1 sequence (P08684 whole entry): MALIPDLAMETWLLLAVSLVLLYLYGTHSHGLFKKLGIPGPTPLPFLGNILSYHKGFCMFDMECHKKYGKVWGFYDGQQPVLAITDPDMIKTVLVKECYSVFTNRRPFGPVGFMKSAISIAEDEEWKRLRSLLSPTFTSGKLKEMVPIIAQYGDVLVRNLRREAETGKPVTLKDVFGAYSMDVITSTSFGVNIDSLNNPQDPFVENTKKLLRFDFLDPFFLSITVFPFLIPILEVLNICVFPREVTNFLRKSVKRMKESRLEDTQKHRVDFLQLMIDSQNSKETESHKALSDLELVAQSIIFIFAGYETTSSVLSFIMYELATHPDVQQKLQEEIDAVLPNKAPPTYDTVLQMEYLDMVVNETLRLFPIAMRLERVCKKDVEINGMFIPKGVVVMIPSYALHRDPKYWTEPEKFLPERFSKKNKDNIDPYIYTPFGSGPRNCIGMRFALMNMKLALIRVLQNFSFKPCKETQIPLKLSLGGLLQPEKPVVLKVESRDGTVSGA
# T3 sequence (P10635 whole entry): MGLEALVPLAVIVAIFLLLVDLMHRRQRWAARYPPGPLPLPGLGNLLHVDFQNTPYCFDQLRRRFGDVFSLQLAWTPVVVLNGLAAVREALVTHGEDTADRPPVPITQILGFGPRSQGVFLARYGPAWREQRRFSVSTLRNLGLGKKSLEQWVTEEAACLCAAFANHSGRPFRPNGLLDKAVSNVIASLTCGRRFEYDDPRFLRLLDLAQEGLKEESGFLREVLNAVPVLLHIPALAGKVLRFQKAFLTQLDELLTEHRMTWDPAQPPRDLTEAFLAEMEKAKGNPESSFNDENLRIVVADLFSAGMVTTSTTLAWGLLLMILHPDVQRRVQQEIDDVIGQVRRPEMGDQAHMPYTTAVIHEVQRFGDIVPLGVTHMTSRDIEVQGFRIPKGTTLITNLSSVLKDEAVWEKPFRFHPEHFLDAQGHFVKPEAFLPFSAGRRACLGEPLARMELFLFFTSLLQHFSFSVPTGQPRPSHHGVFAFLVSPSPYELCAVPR
# Chain of Phosphatidylinositol 4,5-bisphosphate 3-kinase catalytic subunit alpha isoform (P42336 whole entry, canonical isoform): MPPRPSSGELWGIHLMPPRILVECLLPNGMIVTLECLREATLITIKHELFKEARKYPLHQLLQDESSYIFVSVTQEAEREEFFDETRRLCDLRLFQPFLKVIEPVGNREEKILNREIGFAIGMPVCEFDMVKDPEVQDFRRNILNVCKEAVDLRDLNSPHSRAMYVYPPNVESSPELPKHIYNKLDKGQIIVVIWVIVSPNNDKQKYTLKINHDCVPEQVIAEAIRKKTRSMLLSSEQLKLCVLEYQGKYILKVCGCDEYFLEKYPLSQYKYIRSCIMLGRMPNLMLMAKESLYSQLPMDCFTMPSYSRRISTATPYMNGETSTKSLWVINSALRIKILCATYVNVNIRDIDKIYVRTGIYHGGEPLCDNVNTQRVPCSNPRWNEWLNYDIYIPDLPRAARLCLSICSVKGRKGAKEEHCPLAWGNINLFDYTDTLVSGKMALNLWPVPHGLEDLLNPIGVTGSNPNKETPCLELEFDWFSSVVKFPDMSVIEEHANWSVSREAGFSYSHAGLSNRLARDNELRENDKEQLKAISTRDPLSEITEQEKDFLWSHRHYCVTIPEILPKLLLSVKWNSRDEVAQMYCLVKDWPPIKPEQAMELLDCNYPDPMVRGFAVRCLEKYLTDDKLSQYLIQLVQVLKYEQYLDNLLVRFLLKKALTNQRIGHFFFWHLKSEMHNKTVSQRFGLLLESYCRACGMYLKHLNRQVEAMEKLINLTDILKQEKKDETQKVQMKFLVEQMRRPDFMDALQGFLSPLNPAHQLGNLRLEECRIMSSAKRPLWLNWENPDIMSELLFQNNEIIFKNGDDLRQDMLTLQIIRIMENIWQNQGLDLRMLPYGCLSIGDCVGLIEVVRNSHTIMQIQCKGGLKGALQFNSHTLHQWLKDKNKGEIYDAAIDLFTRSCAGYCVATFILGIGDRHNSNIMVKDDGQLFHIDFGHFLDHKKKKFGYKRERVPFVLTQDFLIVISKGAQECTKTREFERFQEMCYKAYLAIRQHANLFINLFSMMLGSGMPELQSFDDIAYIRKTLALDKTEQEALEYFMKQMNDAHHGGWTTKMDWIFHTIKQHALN
structure (smiles),measurement,setting,value
NC(=O)CNc1nc(-c2cccc(O)c2)nc(N2CCOCC2)n1,pIC50,[1],6.13
O=C1CCN(c2nc(-c3cccc4[nH]ncc34)nc(N3CCOCC3)n2)CCN1,pEC50,A2780,5.58
same,pIC50,[1],6.70
COC(=O)CNc1nc(-c2cccc(O)c2)nc(N2CCOCC2)n1,pIC50,[1],5.93
CN(C)C(=O)c1cc(Oc2nc(-c3cccc4[nH]ncc34)nc(N3CCOCC3)n2)cs1,pEC50,A2780,5.85
same,pIC50,[1],7.00
Nc1cccc(-c2nc(NCC(=O)O)nc(N3CCOCC3)n2)c1,pIC50,[1],< 5.00
CN(C)C(=O)N1CCC(Oc2nc(-c3cccc4[nH]ncc34)nc(N3CCOCC3)n2)CC1,"remaining at 2 h, 10 µM",[2],80.7%
same,inhibition (INH),Cytochrome P450 3A4 [3],Not Active
same,pIC50,Cytochrome P450 2C19 [4],< 5.00
same,pIC50,Cytochrome P450 2D6 [5],< 5.00
same,inhibition (INH),Cytochrome P450 2D6 [6],Not Active
same,pEC50,A2780,6.14
same,"remaining at 2 h, 10 µM",[7],24.8%
same,pIC50,[1],7.22
same,pIC50,Cytochrome P450 3A4 [8],< 4.82
same,inhibition (INH),Cytochrome P450 2C19 [9],Not Active
NC(=O)c1cccc(Oc2nc(-c3cccc4[nH]ncc34)nc(N3CCOCC3)n2)c1,pEC50,A2780,5.49
same,pIC50,[1],6.57
O=C1CN(c2nc(-c3cccc4[nH]ncc34)nc(N3CCOCC3)n2)CCN1,pEC50,A2780,5.40
same,pIC50,[1],6.40
c1ccc(Nc2nc(-c3cccc4[nH]ncc34)nc(N3CCOCC3)n2)cc1,pEC50,A2780,5.43
same,pIC50,[1],6.10
CN(C)C(=O)CNc1nc(-c2cccc(O)c2)nc(N2CCOCC2)n1,pIC50,[1],6.27
CN(C)C(=O)CNc1nc(-c2cccc3c2CCC3O)nc(N2CCOCC2)n1 (stereo unspecified),pIC50,[1],< 4.70
CN(C)C(=O)CNc1nc(-c2cncc(O)c2)nc(N2CCOCC2)n1,pIC50,[1],5.80
NC(=O)c1cccc(Nc2nc(-c3cccc4[nH]ncc34)nc(N3CCOCC3)n2)c1,pEC50,A2780,6.09
same,pIC50,[1],7.10
CN(C)C(=O)CCNc1nc(-c2cccc3[nH]ncc23)nc(N2CCOCC2)n1,pEC50,A2780,5.20
same,pIC50,[1],6.22
CN(C)C(=O)CNc1nc(-c2cccc3[nH]ncc23)nc(N2CCOCC2)n1,pIC50,[1],5.96
CN(C)C(=O)c1sccc1Nc1nc(-c2cccc3[nH]ncc23)nc(N2CCOCC2)n1,pEC50,A2780,5.72
same,pIC50,[1],6.70
CNc1cccc(Nc2nc(-c3cccc4[nH]ncc34)nc(N3CCOCC3)n2)c1,pEC50,A2780,6.07
CS(=O)(=O)N1CCN(C(=O)CNc2nc(-c3cccc(O)c3)nc(N3CCOCC3)n2)CC1,pIC50,[1],5.97
CN(C)C(=O)CNc1nc(-c2cccc(C(N)=O)c2)nc(N2CCOCC2)n1,pIC50,[1],< 4.70
CN(CC(=O)O)c1nc(-c2cccc(O)c2)nc(N2CCOCC2)n1,pIC50,[1],5.00
CN(C)C(=O)c1ccc(Oc2nc(-c3cccc4[nH]ncc34)nc(N3CCOCC3)n2)cc1,Tmax,[10],1 h
same,Activity,Mus musculus [11],Non-toxic
same,Cmax,[12],1240 nM
same,Activity,Mus musculus [13],Non-toxic
same,"remaining at 2 h, 10 µM",[2],101%
same,inhibition (INH),Cytochrome P450 3A4 [3],Not Active
same,Cmax,[14],1800 nM
same,half-life,[15],6.87 h
same,AUC,[16],9.79 µM·h
same,pIC50,Cytochrome P450 2C19 [4],< 5.00
same,Activity,Mus musculus [17],Non-toxic
same,pIC50,Cytochrome P450 2D6 [5],< 5.00
same,Tmax,[18],2.33 h
same,AUC,[19],5.25 µM·h
same,Activity,Mus musculus [20],Non-toxic
same,AUC,[21],2.12 µM·h
same,inhibition (INH),Cytochrome P450 2D6 [6],Not Active
same,pEC50,A2780,6.28
same,half-life,[22],6.93 h
same,half-life,[23],4.86 h
same,"remaining at 2 h, 10 µM",[7],45.6%
same,Tmax,[24],1 h
same,Cmax,[25],360 nM
same,pIC50,[1],7.22
same,pIC50,Cytochrome P450 3A4 [8],< 4.82
same,inhibition (INH),Cytochrome P450 2C19 [9],Not Active
same,"remaining at 2 h, 10 µM",[26],83.8%
same,Activity,Mus musculus [27],Non-toxic
COc1cccc(-c2nc(NCC(=O)O)nc(N3CCOCC3)n2)c1,pIC50,[1],< 4.70
Nc1nc(-c2cccc(O)c2)nc(N2CCOCC2)n1,pIC50,[1],6.17
CNC(=O)CNc1nc(-c2cccc(O)c2)nc(N2CCOCC2)n1,pIC50,[1],6.14
O=C(O)CNc1nc(-c2ccccc2)nc(N2CCOCC2)n1,pIC50,[1],< 4.70
CN(C)C(=O)[C@H]1CC[C@H](Oc2nc(-c3cccc4[nH]ncc34)nc(N3CCOCC3)n2)CC1,"remaining at 2 h, 10 µM",[2],99%
same,inhibition (INH),Cytochrome P450 3A4 [3],Not Active
same,pIC50,Cytochrome P450 2C19 [4],< 5.00
same,pIC50,Cytochrome P450 2D6 [5],< 5.00
same,inhibition (INH),Cytochrome P450 2D6 [6],Not Active
same,pEC50,A2780,6.17
same,"remaining at 2 h, 10 µM",[7],27.3%
same,pIC50,[1],7.22
same,pIC50,Cytochrome P450 3A4 [8],< 4.82
same,inhibition (INH),Cytochrome P450 2C19 [9],Not Active
CN(C)C(=O)c1cccc(Nc2nc(-c3cccc4[nH]ncc34)nc(N3CCOCC3)n2)c1,pEC50,A2780,6.10
same,pIC50,[1],7.22
